Arrestin-AP2 inh = human beta-arrestin and AP2 interaction inhibition. FITC-arrestin peptide / GST-AP2 beads, flow cytometry; AP2 beta2 appendage carries R879A mutation. inhibition, % at 10 µM. 0.31% of 340,000 active. AID 504490;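 active means inhibition above a set limit, near 3 SD of compounds lacking own fluorescence, cut at about 54% in these data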;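 further: plate controls were DMSO wells for no effect and 5 µM unlabelled arrestin peptide for full effect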
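Material – AP2 appendage R879A on GSH beads · Buffer or medium – PBS with 0.05% Tween 20 and 0.1% BSA · Probe or stimulus – fluorescein-tagged arrestin peptide at 50 nM final · Incubation – compound with beads 12 min RT, then probe 1 h RT · Detection – high-throughput flow cytometry of beads, ex 488, em 535 nm · Evaluation – percent response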
ABCB6 inh MLPCN = blocks the human ABCB6 transporter. Q9NP58. K562-ABCB6 porphyrin accumulation, flow cytometry, 1 h; stronger effect = lower value. fluorescence ratio to DMSO, % at 10 µM. 0.19% of 360,000 active. AID 602162;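 active means fluorescence ratio to DMSO below 75%, the collection mean minus 3 SD; inconclusive means too few cells collected in the well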;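 further: signal is porphyrin accumulated inside mitochondria; 100% equals median channel fluorescence of DMSO control wells; lower ratio means ABCB6 inhibition with less porphyrin fluorescence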
CendR NRP1 mod = NRP-1/CendR interaction modulation; O14786; FAM-RPARPAR peptide binding to NRP-1, fluorescence polarization; inhibition, % at 25 µM; 0.85% of 360,000 active; AID 602438;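 active means inhibition or corrected inhibition above about 18%, plus a signal ratio from 0.5 to 1.5, limit read from the data, passing the limit was not always enough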
Exocytosis inh = lytic granule exocytosis inhibition | TALL-104 LAMP-1 surface exposure, flow cytometry; cells stimulated with thapsigargin and PMA | inhibition, % at 10 µM | 0.66% of 360,000 active;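 active means inhibition above about 55%, limit read from the data; inconclusive means no clear call, values can overlap the other calls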
ATG4B inhibitor = ATG4B (human) cysteine protease inhibition; Q9Y4P1; ATG4B cleavage of LC3-PLA2, NBD-HPC fluorescence, 1 h; inhibition, % at 8.33 µM; 0.51% of 340,000 active; in the data active means inhibition above about 40%
Target sequence (Q9Y4P1 whole entry, looked up): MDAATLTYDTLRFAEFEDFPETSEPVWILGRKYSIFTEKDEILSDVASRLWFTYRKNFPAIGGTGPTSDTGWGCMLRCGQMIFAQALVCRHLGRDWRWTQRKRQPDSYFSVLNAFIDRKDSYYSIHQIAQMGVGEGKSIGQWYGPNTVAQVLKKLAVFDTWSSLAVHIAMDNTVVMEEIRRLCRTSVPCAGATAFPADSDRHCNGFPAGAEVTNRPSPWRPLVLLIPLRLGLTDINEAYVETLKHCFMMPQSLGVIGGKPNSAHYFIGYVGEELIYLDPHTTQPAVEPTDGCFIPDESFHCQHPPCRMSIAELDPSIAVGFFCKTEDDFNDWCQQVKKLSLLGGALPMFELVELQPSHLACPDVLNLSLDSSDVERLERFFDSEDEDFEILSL
Myeloid diff MLP = myeloid differentiation induction. 1% of 360,000 active. AID 624256. calls only at 10 µM. ER-HoxA9 myeloid progenitors, lysozyme-GFP differentiation, flow cytometry;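 active means normalized GFP-positive differentiation at or above the plate's own cutoff, the solvent-only control mean plus 3 SD; inconclusive means no clear call, values can overlap the other calls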;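 further: cells exposed to compound for four days before flow analysis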
ABCB6 inh CP1 = blocks the human ABCB6 transporter; shares compounds with ABCB6 inh MLPCN; K562-ABCB6 porphyrin accumulation, flow cytometry, 1 h; stronger effect = lower value; ratio response (% of DMSO), % at 10 µM; 700 tested, under 10 active; AID 602430;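 active means repeat-averaged ratio response below 75% of DMSO, the collection mean minus 3 SD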;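 further: median porphyrin fluorescence at 575 nm with 488 nm excitation from mitochondria; lower ratio means less porphyrin signal so ABCB6 inhibition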
Myeloid diff CP1 = myeloid differentiation induction; calls only; shares compounds with Myeloid diff MLP; 2% of 2,300 active; ER-HoxA9 myeloid progenitors, GFP/Mac1 double-positive flow;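 active means share of green or green-and-red cells above 9 and 9% in run 1 or 4 and 3% in run 2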
GFP autofluor = flagged as fluorescent in myeloid differentiation counter-screen | shares compounds with Myeloid diff MLP | ER-HoxA9 myeloid progenitors, no estrogen, GFP autofluorescence flow cytometry; vehicle wells 0%, positive control 100% | fluorescence response, % (concentration not given with the values) | 7.4% of 2,300 active;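 active means over 5% cells positive for green fluorescent reporter, or over 2% positive for both it and APC stain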;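 further: range taken on the double positive population between DMSO and positive control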
Granule exo CP1 = blocks lytic granule exocytosis. shares compounds with Exocytosis inh. TALL-104 cells, LAMP-1 externalization, flow cytometry; stimulated with PMA plus thapsigargin. inhibition, % at 10 µM. 11% of 1,500 active; in the data active means inhibition above about 60%;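 further: 0% = stimulated vehicle wells and 100% = unstimulated wells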
* = called active by the depositor; i = inactive; ? = inconclusive; · = not tested or not shown; + = active, no number. Rows were chosen to be rich in hits. Some 3.3% of all compounds tested hit in one or more screens of this group.

SMILES	Arrestin-AP2 inh	ABCB6 inh MLPCN	CendR NRP1 mod	Exocytosis inh	ATG4B inhibitor	Myeloid diff MLP	Myeloid diff CP1	GFP autofluor	others
Cc1onc(-c2c(Cl)cccc2Cl)c1NC(=O)NNc1c(Cl)cncc1Cl	-5	95	0	-3	7	i	·	·
CN1c2ccccc2C(C)(C)C12C=Cc1cc(O)ccc1O2 (centres undefined)	35	511	-80	4	8	+	i	53*
O=C(Nc1c(-c2ccc3c(c2)OCO3)[nH][nH]c1=O)c1cccc(C(F)(F)F)c1	·	102	4	5	·	i	·	·
O=C(NCC1CCCO1)C(c1ccc(F)cc1)N(C(=O)Cn1nnc(-c2ccc(F)cc2)n1)c1cccc(O)c1 (centres undefined)	2	96	7	-2	-7	i	i	0
COc1cc(OC)c(C#N)c(S(=O)(=O)Cc2ccccc2)c1	0	68*	11	-4	-15	i	·	·	ABCB6 inh CP1=99
COC(=O)C1CCN(C(=O)Cc2ccccc2OC)CC1	17	72*	-3	-1	-7	i	·	·	ABCB6 inh CP1=99
O=C(O)c1ccc(CSCc2ccco2)cc1	-4	74*	-10	8	-16	i	·	·	ABCB6 inh CP1=99
O=C(Nc1ccc(Br)cc1)c1cccnc1N1CCCCC1	16	73*	1	1	-1	i	·	·	ABCB6 inh CP1=100
O=C(Nc1cc(Br)ccc1O)c1cc(-c2cccs2)on1	-7	97	-14	-2	-13	+	i	1
CCCCN1C(=O)C2(NNc3ccccc3O2)c2ccccc21 (centres undefined)	3	323	-168	8	4	i	·	·
COc1ccc(NC(=O)c2sccc2SCc2cccc(C(F)(F)F)c2)cc1	2	93	12	13	8	i	i	0
COc1cc(C(=O)NCC(c2ccco2)N2CCCC2)ccc1OCc1ccc(Cl)cc1Cl (centres undefined)	-11	98	-11	11	3	+	i	4
CCOC(=O)c1c(C)c(C(=O)NCc2cccs2)c(C)n1C	4	90	10	-2	-5	i	i	0
CC(=O)c1cccc(NC(=O)C2(C)Cc3c(-c4cccc(C(F)(F)F)c4)ccnc3O2)c1 (centres undefined)	·	76	-17	0	·	i	·	·	ABCB6 inh CP1=100
S=C(NC1CC1)NC1CCCc2ccccc21 (centres undefined)	30	101	-20	0	-5	i	i	0
COc1ccc2oc(=N)c(-c3nnc4n3CCCCC4)cc2c1	-14	95	-1	56*	-3	i	·	·	Granule exo CP1=-13
COCCNc1nc(NCc2cccc(OC)c2)c2sc(-c3ccccc3)cc2n1	·	96	0	76*	·	+	i	0	Granule exo CP1=99*
O=C(Cc1cccc(NC(=O)C2CCN(C(=O)C3CCC3)CC2)c1)Nc1cccc(C(=O)N2CCOCC2)c1	-6	106	-11	-1	-1	i	·	·
O=C(COC(=O)CSc1ccc2ccccc2c1)NCc1ccc2c(c1)OCO2	-1	65*	-7	-8	22	i	·	·	ABCB6 inh CP1=98
Cc1csc(SCC(=O)NCc2ccccc2)n1	9	99	-3	-2	10	·	·	·
CC(OC(=O)c1ccc(NC(=O)CC#N)cc1)C(=O)NC(c1ccccc1)c1ccccc1 (centres undefined)	-6	102	-44	0	2	i	i	1
CC(=O)NCCNc1nc(NCc2cccs2)nc2ccsc12	·	101	-2	?	·	i	·	·
Cc1ccc(O)c(NC(=O)CSc2ccc(Cl)cc2)c1	-1	95	1	-2	-2	i	i	0
CC1(C(=O)NS(=O)(=O)c2ccc(C#N)cc2)CCN1C(=O)C1(c2ccccc2)CCCC1 (centres undefined)	·	101	-12	-2	·	i	·	·	ABCB6 inh CP1=100
CC[N+](CC)(CC#Cc1ccccc1)CC#Cc1ccccc1	7	98	4	1	-7	?	·	·
SMILES	Arrestin-AP2 inh	ABCB6 inh MLPCN	CendR NRP1 mod	Exocytosis inh	ATG4B inhibitor	Myeloid diff MLP	Myeloid diff CP1	GFP autofluor	others
O=C(Nc1ccc(F)cc1)c1nc(S(=O)(=O)Cc2ccccc2)ncc1Cl	45	46*	1	78*	-16	?	·	·	ABCB6 inh CP1=93;Granule exo CP1=65*
N#C/C(=C\c1cc(Cl)cc(Cl)c1O)C(=O)NC1CCCCC1	5	102	-18	0	22	i	i	0
COc1ccccc1CNc1nc(NCc2ccc(C(C)C)cc2)c2sccc2n1	·	102	6	62*	·	i	i	0	Granule exo CP1=85*
O=[N+]([O-])c1cccc(/C(=N/N=C/c2ccccc2Br)C23CN4CN(CN(C4)C2)C3)c1	26	95	-3	0	2	+	i	0
C=CCSc1nc(C)c(Cc2cccc3ccccc23)c(=O)[nH]1	5	103	4	-4	-6	i	·	·
COc1cc(C(C[N+](=O)[O-])c2c(C)[nH]c3ccccc23)cc(OC)c1OC (centres undefined)	5	74*	8	0	1	i	·	·	ABCB6 inh CP1=103
CCN(CC)C(=O)C1=C(C)N(Cc2ccc(C(C)(C)C)cc2)C(=O)C(CC(=O)NCCCN(C)C)C1 (centres undefined)	·	102	-20	-1	·	i	i	0
CCOC(=O)c1nnc(-c2ccc(C)cc2)nc1Sc1ccc(Cl)cc1	23	87	-4	-6	1	i	·	·
CN(C)CCCNc1ncnc2sc(-c3ccccc3)cc12	-15	98	-6	8	-4	i	·	·
CC(C)C1Oc2cc3oc(=O)ccc3cc2C1=O (centres undefined)	13	96	5	0	-3	i	·	·
O=c1[nH]cc(-c2ccc(Br)cc2)n1Cc1ccccc1	6	89	9	-11	0	i	i	0
FC(F)Oc1ccc(NC(=S)NC23CC4CC(CC(C4)C2)C3)cc1	-3	96	10	18	-2	i	·	·
COCCn1nnnc1CN1CCN2CCCC2C1 (centres undefined)	-5	96	6	2	12	+	i	0

Screening data (PubChem)
